Measured values taken from ChEMBL document CHEMBL4130346, “New quinoline-arylamidine hybrids: Synthesis, DNA/RNA binding and antitumor activity” (Eur J Med Chem, 2017).
Activity calls are given as the source filed them. No cut-off for these calls is given here.

Experiments:
[1] = Growth inhibition of MDCK1 cells after 72 hrs by MTT assay; design: species or system Canis lupus familiaris; details: dog
Method in brief: (§1)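 Adherent cells (2x10^4 cells/cm3) attached overnight, then were exposed to compound for 72 h. Medium was replaced with 5 mg/cm3 MTT, formazan was dissolved in DMSO and absorbance read at 595 nm. Percent growth was taken relative to untreated control minus background. GI50 came from a variable-slope log-inhibitor fit, as mean ± SD of three independent experiments in triplicate.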

Calf thymus DNA [2] = assay: Binding affinity to calf thymus DNA assessed as change in melting temperature at 0.3 compound to ds-polynucleotide ratio by spectrophotometric method; type: nucleic-acid assay; details: Bos taurus
Method in brief: (§2)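 Thermal melting of ct-DNA (sonicated, filtered) or polyA-polyU in Na cacodylate buffer, I = 0.05 mol dm-3, pH 7.0, at given r = [compound]/[polynucleotide]; polynucleotide as phosphate concentration. Tm from maximum of first derivative, checked by tangent method. ΔTm = Tm(complex) − Tm(free nucleic acid), average of at least two measurements, error ±0.5 °C.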

Calf thymus DNA [3] = assay: Binding affinity to calf thymus DNA minor groove at 0.1, 0.3, 0.5, 0.7 compound to ds-polynucleotide ratio by CD-spectrophotometric method; type: nucleic-acid assay; details: Bos taurus
Method in brief: (§3)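 Induced CD spectra were recorded in 1 cm quartz cuvettes in Na cacodylate buffer (I = 0.05 mol dm-3, pH 7.0) with ct-DNA or polyA-polyU. Compound was added at r = [compound]/[polynucleotide] = 0.1, 0.3, 0.5 and 0.7. The CD signal was followed as a function of r.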

Calf thymus DNA [4] = assay: Binding affinity to calf thymus DNA assessed as hypochromic effect by UV-vis spectrophotometric method; type: nucleic-acid assay; details: Bos taurus
Method in brief: (§4)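 UV-Vis titration at room temperature in Na cacodylate buffer (I = 0.05 mol dm-3, pH 7.0). Portions of ct-DNA or polyA-polyU were added to a fixed compound concentration until saturation, with dilution correction. Polynucleotide was measured as phosphate. Ks and n were obtained by Scatchard analysis, together with the hypochromic change at the absorption maximum.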

Calf thymus DNA [5] = assay: Binding affinity to calf thymus DNA assessed as change in melting temperature at 0.1 compound to ds-polynucleotide ratio by spectrophotometric method; type: nucleic-acid assay; details: Bos taurus; method in brief: as §2
HeLa = assay: Growth inhibition of human HeLa cells after 72 hrs by MTT assay; type: functional; method in brief: as §1
Calf thymus DNA [6] = assay: Binding affinity to calf thymus DNA by UV-vis spectrophotometric method; type: nucleic-acid assay; details: Bos taurus; method in brief: as §4
K562 = assay: Growth inhibition of human K562 cells after 72 hrs by MTT assay; type: functional; details: K562, 72 h
Method in brief: (§5)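 Leukemia cells (1x10^5 cells/cm3) were exposed to compound for 72 h, then MTT (5 mg/cm3) was added for 4 h. Formazan was dissolved with 10% SDS in 0.01 mol dm-3 HCl and absorbance read at 595 nm. Percent growth was taken versus untreated control minus background. GI50 came from a variable-slope fit, as mean ± SD of three independent experiments in triplicate.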

[7] = Chemical stability in aqueous solution after several weeks; type: physicochemical; details: buffer
Method in brief: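 Aqueous compound solutions were monitored for several weeks by UV-Vis absorbance at 220-900 nm. Linearity with concentration was checked up to 3.5 × 10^-5 mol dm-3, and spectra were recorded at 25–90 °C with reproducibility checked on cooling to 25 °C.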

Raji = assay: Growth inhibition of human Raji cells after 72 hrs by MTT assay; type: functional; method in brief: as §5
Calf thymus DNA [8] = assay: Binding affinity to calf thymus DNA assessed as change in melting temperature at 0.5 compound to ds-polynucleotide ratio by spectrophotometric method; type: nucleic-acid assay; details: Bos taurus; method in brief: as §2
[9] = Binding affinity to polyA-polyU (unknown origin) assessed as hypochromic effect by UV-vis spectrophotometric method; method in brief: as §4
[10] = Binding affinity to polyA-polyU (unknown origin) by UV-vis spectrophotometric method; method in brief: as §4
[11] = Solubility of the compound in water; type: physicochemical
Calf thymus DNA [12] = assay: Disruption of calf thymus DNA helix at 0.1, 0.3, 0.5, 0.7 compound to ds-polynucleotide ratio by CD-spectrophotometric method; type: nucleic-acid assay; details: Bos taurus; method in brief: as §3
Caco-2 = assay: Growth inhibition of human Caco2 cells after 72 hrs by MTT assay; type: functional; details: Caco-2, 72 h; method in brief: as §1
[13] = Binding affinity to polyA-polyU (unknown origin) assessed as change in melting temperature at 0.3 compound to ds-polynucleotide ratio by spectrophotometric method; method in brief: as §2
[14] = Binding affinity to polyA-polyU (unknown origin) assessed as change in melting temperature at 0.1 compound to ds-polynucleotide ratio by spectrophotometric method; method in brief: as §2
[15] = Induction of polyA-polyU (unknown origin) intercalation at 0.1, 0.3, 0.5, 0.7 compound to ds-polynucleotide ratio by CD-spectrophotometric method; method in brief: as §3
[16] = Binding affinity to polyA-polyU (unknown origin) assessed as change in melting temperature at 0.5 compound to ds-polynucleotide ratio by spectrophotometric method; method in brief: as §2

Structure (SMILES)	GI50 at 72 h [1] [µM]	ΔTm (Calf thymus DNA [2]) [°C]	Activity (Calf thymus DNA [3])	Activity (Calf thymus DNA [4]) [%]	ΔTm (Calf thymus DNA [5]) [°C]	GI50 (HeLa) [µM]	log Ks (Calf thymus DNA [6])	GI50 (K562) [µM]	Stability [7]	GI50 (Raji) [µM]	ΔTm (Calf thymus DNA [8]) [°C]	Activity [9]	log Ks [10]	solubility [11] [µM]	Activity (Calf thymus DNA [12])	GI50 (Caco-2) [µM]	ΔTm [13] [°C]	ΔTm [14] [°C]	Activity [15]	ΔTm [16] [°C]
Cl.Cl.Cl.Clc1ccc2c(NCCOc3ccc(-c4nc5ccc(C6=NCCCN6)cc5[nH]4)cc3)ccnc2c1	100	9.76	Active	31	6.33	> 100	6.52	13.3	Stable	19	10.8	inactive	inactive	1000	Active	> 100				
Cl.Cl.Cl.N=C(N)c1ccc2nc(-c3ccc(Oc4ccnc5cc(Cl)ccc45)cc3)[nH]c2c1	> 100	2.84	Active	79.8	2.07	> 100	6.83	> 100	Stable	111	2.9	6.9%	6.43	1000		82.9	0.72	2.98	Active	0.21
Cl.Cl.Clc1ccc2c(Oc3ccc(-c4nc5ccc(C6=NCCCN6)cc5[nH]4)cc3)ccnc2c1	67.1	3.31	Active	25.5	3.3	64.4	6.96	21.6	Stable	50.5	3.89	15.5%	7.29	1000		34.5	1.98	2.84	Active	1.82
CC(C)NC(=N)c1ccc2nc(-c3ccc(OCCNc4ccnc5cc(Cl)ccc45)cc3)[nH]c2c1.Cl.Cl.Cl	> 100	9.05	Active	23.7	5.83	> 100	6.63	17.2	Stable	19.6	9.83	inactive	inactive	1000	Active	> 100				
Cl.Cl.Clc1ccc2c(Oc3ccc(-c4nc5ccc(C6=NCCN6)cc5[nH]4)cc3)ccnc2c1	77.1	3.2	Active	68.5	1.6	> 100	5.76	27.6	Stable	40.6	4.08	69.7%		1000		36.8	0.78	-0.16	Active	1.12
CC(C)CNC(=N)c1ccc2nc(-c3ccc(Oc4ccnc5cc(Cl)ccc45)cc3)[nH]c2c1.Cl.Cl.Cl	53.5	1.41	Active	60.2	1.07	57	5.88	59.7	Stable	46.7	2.08	17.9%	6.05	1000		43.2	0.78	1.64	Active	0.25
Cl.Cl.N=C(NC1CCCC1)c1ccc2nc(-c3ccc(Oc4ccnc5cc(Cl)ccc45)cc3)[nH]c2c1	55.5	2.91	Active	36.7	1.41	61.9	6.23	54.6	Stable	41.5	3.07	22.8%	6.31	1000		47.4	4.06	0.18	Active	6.82
Cl.Cl.Cl.N=C(N)c1ccc2nc(-c3ccc(OCCNc4ccnc5cc(Cl)ccc45)cc3)[nH]c2c1	71.6	8.4	Active	17.7	4.84	> 100	6.72	34.7	Stable	29.3	8.4	inactive	inactive	1000	Active	> 100				
Cl.Cl.N=C(N)c1ccc(Oc2ccnc3cc(Cl)ccc23)cc1	52.8	2.17			1.76	59.1		62.5	Stable	53	2.07			1000		57.6	-0.16	0		-0.26
